The record followed here is ChEMBL document CHEMBL1154060, “Synthesis and structure-activity relationship of Huprine derivatives as human acetylcholinesterase inhibitors” (Bioorg Med Chem, 2009).

One test addresses Acetylcholinesterase (Homo sapiens, UniProt P22303). Nature of the test: Inhibition of human recombinant AChE […] by Ellman's assay. Background: In Ellman's method for cholinesterases, released thiocholine reacts with DTNB.
In test [1] the target is T1, Cholinesterase (Homo sapiens, UniProt P06276). Nature of the test: Inhibition of human recombinant BuChE assessed as enzyme activity reversion at 100 uM by Ellman's assay.
Test [2] concerns the target T1, Cholinesterase. Nature of the test: Inhibition of human recombinant BuChE by Ellman's assay. The method in brief:
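Ellman assay at 25 °C with 125 pM recombinant human enzyme: AChE with acetylthiocholine iodide, BuChE with butyrylthiocholine, substrate at 0.53 mM. Buffer was 0.1 M phosphate pH 7.4 with 15 mM NaCl, NaN3, BSA and DTNB. Inhibitor was preincubated with enzyme for at least 30 min. Rate read at 414 nm for 20 min against an inhibitor-free 100% control. Generally at least triplicate; IC50 by nonlinear regression.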

Another test is filed under the species Homo sapiens. As to the kind of experiment: Selectivity ratio of IC50 for human recombinant BuChE to IC50 for human recombinant AChE.
Test [3] addresses T1, Cholinesterase. Nature of the test: Inhibition of human recombinant BuChE assessed as enzyme activity reversion at 10 uM by Ellman's assay.

T1 sequence (P06276 whole entry): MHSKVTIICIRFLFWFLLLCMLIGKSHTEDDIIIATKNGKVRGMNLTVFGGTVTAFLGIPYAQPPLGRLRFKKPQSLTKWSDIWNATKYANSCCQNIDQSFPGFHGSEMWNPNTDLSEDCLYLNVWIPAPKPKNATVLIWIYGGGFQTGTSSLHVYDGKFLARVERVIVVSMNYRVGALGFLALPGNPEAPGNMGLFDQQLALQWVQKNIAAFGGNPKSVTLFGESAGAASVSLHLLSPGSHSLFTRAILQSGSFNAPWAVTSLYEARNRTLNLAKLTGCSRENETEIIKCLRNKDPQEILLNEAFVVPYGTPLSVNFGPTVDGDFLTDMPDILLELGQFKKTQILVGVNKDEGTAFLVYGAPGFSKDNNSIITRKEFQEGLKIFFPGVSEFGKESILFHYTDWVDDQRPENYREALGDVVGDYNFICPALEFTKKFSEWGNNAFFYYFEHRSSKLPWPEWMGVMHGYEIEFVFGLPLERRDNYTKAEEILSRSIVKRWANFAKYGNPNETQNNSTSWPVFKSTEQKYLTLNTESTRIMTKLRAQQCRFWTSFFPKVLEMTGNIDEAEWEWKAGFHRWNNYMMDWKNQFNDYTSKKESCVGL
Acetylcholinesterase, sequence (P22303 whole entry): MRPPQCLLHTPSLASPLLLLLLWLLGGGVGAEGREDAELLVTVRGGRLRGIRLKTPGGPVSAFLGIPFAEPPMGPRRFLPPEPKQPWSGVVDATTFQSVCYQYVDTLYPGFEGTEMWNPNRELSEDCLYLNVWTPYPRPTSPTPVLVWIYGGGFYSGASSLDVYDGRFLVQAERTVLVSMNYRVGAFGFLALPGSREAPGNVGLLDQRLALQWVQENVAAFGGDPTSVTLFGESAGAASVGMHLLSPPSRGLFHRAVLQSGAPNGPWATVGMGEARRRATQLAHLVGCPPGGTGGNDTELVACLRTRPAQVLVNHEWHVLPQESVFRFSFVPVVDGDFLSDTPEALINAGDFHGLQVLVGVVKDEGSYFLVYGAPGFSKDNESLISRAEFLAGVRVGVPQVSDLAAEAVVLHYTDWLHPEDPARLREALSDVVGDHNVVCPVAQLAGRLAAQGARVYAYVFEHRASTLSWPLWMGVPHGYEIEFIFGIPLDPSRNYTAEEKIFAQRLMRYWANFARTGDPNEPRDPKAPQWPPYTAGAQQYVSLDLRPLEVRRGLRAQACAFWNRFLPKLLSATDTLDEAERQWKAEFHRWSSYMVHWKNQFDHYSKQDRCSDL

Broadly, the IC50 is the concentration needed to halve the response being measured. A word on the inhibition: it is how much of the control response was suppressed. With `C#CCCCCCCN1CCc2cc(OC)c(OC)cc2C1c1ccc([N+](=O)[O-])cc1` (centres undefined), the half-maximal inhibitory concentration (IC50) on Acetylcholinesterase was found to be 2.92 µM. Also, at Cholinesterase [1], the inhibition was < 1%.
Take `CC1=CC2Cc3nc4cc(Cl)ccc4c(NCCN=[N+]=[N-])c3C(C1)C2` (racemic): the IC50 was 0.00869 µM at Acetylcholinesterase and 2.35 µM on Cholinesterase [2]. Moreover, the Ratio IC50 in the test listed under Homo sapiens amounted to 270.
Turning to `CCC1=CC2Cc3nc4cc(Cl)ccc4c(N)c3[C@@H](C1)C2` [HUPRINE X], on Acetylcholinesterase, the IC50 stood at 0.0011 µM.
For `CC1=CC2Cc3nc4oc(C5CCC5)nc4c(N)c3C(C1)C2` (racemic), at Acetylcholinesterase, the IC50 worked out at 27.1 µM.
Same read-out and setting: to `CC1=CC2Cc3nc4cc(Cl)ccc4c(NCCO)c3C(C1)C2` (racemic) belongs 0.00966 µM; to `CCC1=CC2Cc3nc4cnccc4c(N)c3C(C1)C2` (racemic), 0.664 µM; to `CC1=CC2Cc3nc4[nH]ncc4c(N)c3C(C1)C2` (racemic), 50 µM.
On to `CCC1=CC2Cc3nc4cc(Cl)ccc4c(NCCO)c3C(C1)C2` (racemic), for which the IC50 on Acetylcholinesterase was determined as 0.00675 µM; at Cholinesterase [2], 3.64 µM. Further, the Ratio IC50 in the test filed under Homo sapiens is 540.
`CC1=CC2Cc3nc4cc(Cl)ccc4c(NCCCl)c3C(C1)C2` (racemic): at Acetylcholinesterase, the IC50 was found to be 0.0433 µM.
On to `CCC1=CC2Cc3nc4cc(OC)c(OC)cc4c(N)c3C(C1)C2` (racemic), for which the IC50 on Acetylcholinesterase came out at 5.1 µM.
For `CCC1=CC2Cc3nc4oc(C5CC5)nc4c(N)c3C(C1)C2` (racemic), on Acetylcholinesterase, the IC50 came out at 50 µM.
In the case of `C#CCCCCCCN1CCc2cc(OC)c(OC)cc2C1c1cccc([N+](=O)[O-])c1` (centres undefined), the IC50 at Acetylcholinesterase came to 8.08 µM. Besides, the inhibition at Cholinesterase [1] is < 1%.
In the case of `CSc1n[nH]c2nc3c(c(N)c12)C1CC(C)=CC(C3)C1` (racemic), the IC50 on Acetylcholinesterase was 50 µM.
For the molecule `COc1cc2nc3c(c(N)c2cc1OC)C1CC(C)=CC(C3)C1` (racemic), the IC50 at Acetylcholinesterase came out at 11.7 µM.
Still for that read-out and setting: in the case of `CCCSc1nc2nc3c(c(N)c2s1)C1CC(CC)=CC(C3)C1` (racemic) it was 7.27 µM; in that of `CC1=CC2Cc3nc4oc(C)c(C)c4c(N)c3C(C1)C2` (racemic), 4.78 µM.
Regarding `CCCSc1nc2nc3c(c(N)c2s1)C1CC(C)=CC(C3)C1` (racemic), the IC50 at Acetylcholinesterase came to 7.69 µM.
For `COc1cc2c(cc1OC)C(c1cccc([N+](=O)[O-])c1)N(CCCCCCc1cn(CCNc3c4c(nc5cc(Cl)ccc35)CC3C=C(C)CC4C3)nn1)CC2` (racemic), the IC50 at Acetylcholinesterase amounted to 0.00395 µM. Besides, in the test filed under Homo sapiens, the Ratio IC50 was > 10000. In addition, the inhibition at Cholinesterase [3] stood at 6%.
In the case of `CC1=CC2Cc3nc4cc(Cl)ccc4c(NC(=O)CCl)c3C(C1)C2` (racemic), the IC50 on Acetylcholinesterase turned out to be 2.51 µM.
Still for that read-out and setting: in the case of `CC1=CC2Cc3nc4cc(Cl)ccc4c(O)c3C(C1)C2` (racemic) it was 14.7 µM; in that of `CC1=CC2Cc3nc4oc(C5CC5)nc4c(N)c3C(C1)C2` (racemic), 50 µM; in that of `CC1=CC2Cc3nc4cc(Cl)ccc4c(Cl)c3C(C1)C2` (racemic), 22.4 µM.
Same read-out and setting: to `CCC1=CC2Cc3nc4cc(Cl)ccc4c(Cl)c3C(C1)C2` (racemic) belongs 19.2 µM.
Take `CC1=CC2Cc3nc4ncccc4c(N)c3C(C1)C2` (racemic): the 50% inhibitory concentration (IC50) came to 0.81 µM on Acetylcholinesterase and 0.342 µM at Cholinesterase [2]. Moreover, the Ratio IC50 in the test listed under Homo sapiens was 0.4.
For the molecule `CCC1=CC2Cc3nc4oc(C)c(C)c4c(N)c3C(C1)C2` (racemic), on Acetylcholinesterase, the IC50 worked out at 6.45 µM.
Turning to `CCC1=CC2Cc3nc4cc(Cl)ccc4c(NCCN=[N+]=[N-])c3C(C1)C2` (racemic), the IC50 turned out to be 0.0137 µM at Acetylcholinesterase and 0.824 µM on Cholinesterase [2]. The Ratio IC50 in the test listed under Homo sapiens came out at 60.
Consider `CCC1=CC2Cc3nc4ncccc4c(N)c3C(C1)C2` (racemic), for which, on Acetylcholinesterase, the IC50 is 0.855 µM.
